In ChEMBL document CHEMBL1141897, “Pyrrolidinedione derivatives as antibacterial agents with a novel mode of action” (Bioorg Med Chem Lett, 2005):
Values after ≈ are worked out from the molar mass of the structure shown.

What was measured:
Assay type in all cases: functional
Streptococcus pneumoniae = assay: Minimum inhibitory concentration against Streptococcus pneumoniae G9A strain was determined
Escherichia coli [1] = assay: Minimum inhibitory concentration of the compound againstEscherichia coli Neumann strainwas determined
In short: (§1)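 Whole-cell MIC panel of the Gram-positive S. aureus 133 and S. pneumoniae G9A, plus two E. coli strains: Neumann (wild type) and HN818 (efflux pump deletion strain).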

Staphylococcus aureus [2] = assay: Minimum inhibitory concentration of the compound against Staphylococcus aureus 133 strain was determined; in short: as §1
Escherichia coli [3] = assay: Inhibitory concentration of the compound against Escherichia coli was determined
Escherichia coli [4] = assay: Minimum inhibitory concentration of the compound againstEscherichia coli HN818 strain was determined; in short: as §1
Staphylococcus aureus [5] = assay: Inhibitory concentration of the compound against Staphylococcus aureus was determined

| SMILES | MIC (Streptococcus pneumoniae) | MIC (Escherichia coli [1]) | MIC (Staphylococcus aureus [2]) | IC50 (Escherichia coli [3]) | MIC (Escherichia coli [4]) | IC50 (Staphylococcus aureus [5]) |
| --- | --- | --- | --- | --- | --- | --- |
| C/C=C/C=C/C(=O)N[C@@H](CC(=O)N[C@H](C(=O)C1C(=O)NC(=O)CC1C)C(C)C)c1ccccc1 (stereo not given in full) | > 64 µg/mL | > 64 µg/mL | > 64 µg/mL | > 300 nM | > 64 µg/mL | > 1000 nM |
| C/C=C/C=C/C(=O)N[C@@H](CC(=O)N[C@H](C(=O)[C@H]1CC(=O)N(C)C1=O)C(C)C)c1ccccc1 | > 64 µg/mL | > 64 µg/mL | > 64 µg/mL | > 200 nM | > 64 µg/mL | > 1000 nM |
| CC(C)[C@H](NC(=O)C[C@H](NC(=O)/C=C/c1ccc(-c2ccccc2)cc1)c1ccccc1)C(=O)[C@@H]1C(=O)NC(=O)[C@H]1C | 16 µg/mL (≈ 28.3 µM) | > 64 µg/mL | 2 µg/mL (≈ 3.54 µM) | 37 nM | > 64 µg/mL | 540 nM |
| CC(C)[C@H](NC(=O)C[C@H](NC(=O)/C=C/c1ccc(Cl)c(Cl)c1)c1ccccc1)C(=O)[C@@H]1C(=O)NC(=O)[C@H]1C | 32 µg/mL (≈ 57.3 µM) | 8 µg/mL (≈ 14.3 µM) | 2 µg/mL (≈ 3.58 µM) | 7 nM | 1 µg/mL (≈ 1.79 µM) | 288 nM |
| C/C=C/C=C/C(=O)N[C@@H](CC(=O)N[C@H](C(=O)[C@@H]1C(=O)NC(=O)[C@H]1C)C(C)C)c1ccccc1 | 32 µg/mL (≈ 70.6 µM) | 32 µg/mL (≈ 70.6 µM) | 8 µg/mL (≈ 17.6 µM) | 6 nM | 4 µg/mL (≈ 8.82 µM) | 96 nM |
| C/C=C/C=C/C(=O)N[C@@H](CC(=O)N[C@H](C(=O)[C@@H]1C(=O)N(C)C(=O)[C@H]1C)C(C)C)c1ccccc1 | > 64 µg/mL | > 64 µg/mL | 16 µg/mL (≈ 34.2 µM) | 25 nM | 16 µg/mL (≈ 34.2 µM) | 211 nM |
| COc1cccc(/C=C/C(=O)N[C@@H](CC(=O)N[C@H](C(=O)[C@@H]2C(=O)NC(=O)[C@H]2C)C(C)C)c2ccccc2)c1 | 16 µg/mL (≈ 30.8 µM) | 32 µg/mL (≈ 61.6 µM) | 4 µg/mL (≈ 7.7 µM) | 4 nM | 2 µg/mL (≈ 3.85 µM) | 43 nM |
| C/C=C/C=C/C(=O)N[C@@H](CC(=O)N[C@H](C(=O)[C@@H]1C(=O)N(N(C)C)C(=O)[C@H]1C)C(C)C)c1ccccc1 | 16 µg/mL (≈ 32.2 µM) | > 64 µg/mL | 4 µg/mL (≈ 8.05 µM) | 33 nM | 4 µg/mL (≈ 8.05 µM) | 238 nM |
| C/C=C/C=C/C(=O)N[C@@H](CC(=O)N[C@H](C(=O)C1CC(C)C(=O)NC1=O)C(C)C)c1ccccc1 (stereo not given in full) | > 64 µg/mL | > 64 µg/mL | > 64 µg/mL | 295 nM | > 64 µg/mL | > 1000 nM |
| C/C=C/C=C/C(=O)N[C@@H](CC(=O)N[C@H](C(=O)[C@@H]1C(=O)N(CCOC)C(=O)[C@H]1C)C(C)C)c1ccccc1 | 64 µg/mL (≈ 125 µM) | > 64 µg/mL | 64 µg/mL (≈ 125 µM) | 150 nM | > 64 µg/mL | 1300 nM |
| C/C=C/C=C/C=C/C(=O)N[C@@H](CC(=O)N[C@H](C(=O)[C@@H]1C(=O)NC(=O)[C@H]1C)C(C)C)c1ccccc1 | 8 µg/mL (≈ 16.7 µM) | > 64 µg/mL | 8 µg/mL (≈ 16.7 µM) | 13 nM | 32 µg/mL (≈ 66.7 µM) | 305 nM |
| C/C=C/C=C/C(=O)N[C@@H](CC(=O)N[C@H](C(=O)[C@@H]1C(=O)N(C2CC2)C(=O)[C@H]1C)C(C)C)c1ccccc1 | > 64 µg/mL | > 64 µg/mL | > 64 µg/mL | 60 nM | > 64 µg/mL | 2560 nM |
| C/C=C/C=C/C(=O)N[C@@H](CC(=O)N[C@H](C(=O)[C@@H]1C(=O)N(OCC)C(=O)[C@H]1C)C(C)C)c1ccccc1 | 32 µg/mL (≈ 64.3 µM) | > 64 µg/mL | 8 µg/mL (≈ 16.1 µM) | 100 nM | 64 µg/mL (≈ 129 µM) | 123 nM |
| CC(C)[C@H](NC(=O)C[C@H](NC(=O)/C=C/c1ccccc1)c1ccccc1)C(=O)[C@@H]1C(=O)NC(=O)[C@H]1C | 32 µg/mL (≈ 65.4 µM) | 32 µg/mL (≈ 65.4 µM) | 8 µg/mL (≈ 16.3 µM) | 9 nM | 2 µg/mL (≈ 4.09 µM) | 75 nM |
| C/C=C/C=C/C(=O)N[C@@H](CC(=O)N[C@H](C(=O)[C@@H]1C(=O)NC(=O)C1(C)C)C(C)C)c1ccccc1 | > 64 µg/mL | > 64 µg/mL | > 64 µg/mL | 54 nM | > 64 µg/mL | 900 nM |
| CC(C)[C@H](NC(=O)C[C@H](NC(=O)/C=C/c1c[nH]cn1)c1ccccc1)C(=O)[C@@H]1C(=O)NC(=O)[C@H]1C | > 64 µg/mL | > 64 µg/mL | > 64 µg/mL | 6 nM | 64 µg/mL (≈ 133 µM) | 151 nM |
| C/C=C/C=C/C(=O)N[C@@H](CC(=O)N[C@H](C(=O)[C@@H]1C(=O)N(C)C(=O)[C@H]1CC)C(C)C)c1ccccc1 | > 64 µg/mL | > 64 µg/mL | > 64 µg/mL | > 200 nM | > 64 µg/mL | > 1000 nM |
| C/C=C/C=C/C(=O)N[C@@H](CC(=O)N[C@H](C(=O)C1CCC(=O)NC1=O)C(C)C)c1ccccc1 (stereo not given in full) | > 64 µg/mL | > 64 µg/mL | > 64 µg/mL | > 300 nM | > 64 µg/mL | > 1000 nM |
| CC(C)[C@H](NC(=O)C[C@H](NC(=O)/C=C/C(=O)O)c1ccccc1)C(=O)[C@@H]1C(=O)NC(=O)[C@H]1C | > 64 µg/mL | > 64 µg/mL | > 64 µg/mL | 2 nM | > 64 µg/mL | 317 nM |
| C/C=C/C=C/C(=O)N[C@@H](CC(=O)N[C@H](C(=O)[C@@H]1C(=O)N(NC)C(=O)[C@H]1C)C(C)C)c1ccccc1 | 16 µg/mL (≈ 33.2 µM) | > 64 µg/mL | 4 µg/mL (≈ 8.29 µM) | 14 nM | 8 µg/mL (≈ 16.6 µM) | 105 nM |
